Reference: ChEMBL document CHEMBL4765319, “Identification of a new series of flavopiridol-like structures as kinase inhibitors with high cytotoxic potency” (Eur J Med Chem, 2020)
One block for each compound: values may come before it.

Columns and labels:
SK-OV-3 = assay: Antiproliferative activity against human SKOV3 cells assessed as reduction in cell viability incubated for 72 hrs by CellTiter-Blue fluorescence assay; details: SK-OV-3, 72 h
[1] = biological target: T1, CDK2/Cyclin A2 (Homo sapiens) (UniProt P24941+P20248); assay: Inhibition of human CDK2/cyclin A assessed as residual activity at 1 uM in presence of ATP by ADP-glo luminescent assay relative to control; assay type: protein-complex assay
Outline: (§1)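 Human kinases assayed by ADP-Glo luminescence with 10 μM ATP, compound at 10 or 1 μM. Activity is expressed as % of maximal activity relative to a DMSO control, mean n = 2.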

[2] = biological target: T2, CDK9/cyclin T1 (Homo sapiens) (UniProt O60563+P50750); assay: Inhibition of human CDK9/cyclin T assessed as residual activity at 1 uM in presence of ATP by ADP-glo luminescent assay relative to control; assay type: protein-complex assay
Outline: as §1

Sus scrofa [3] = species on record: Sus scrofa; assay: Inhibition of porcine CK1delta/epsilon assessed as residual activity at 1 uM in presence of ATP by ADP-glo luminescent assay relative to control
Leishmania major [4] = assay: Inhibition of Leishmania major CK1 assessed as residual activity at 1 uM in presence of ATP by ADP-glo luminescent assay relative to control
Sus scrofa [5] = species on record: Sus scrofa; assay: Inhibition of porcine CK1delta/epsilon assessed as residual activity at 10 uM in presence of ATP by ADP-glo luminescent assay relative to control
[6] = biological target: T1, CDK2/Cyclin A2 (Homo sapiens); assay: Inhibition of human CDK2/cyclin A assessed as residual activity at 10 uM in presence of ATP by ADP-glo luminescent assay relative to control; assay type: protein-complex assay
Outline: as §1

Plasmodium falciparum [7] = assay: Inhibition of Plasmodium falciparum GSK3 assessed as residual activity at 10 uM in presence of ATP by ADP-glo luminescent assay relative to control
Outline: (§2)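 Recombinant P. falciparum GSK3, bacterially expressed, in buffer A (10 mM MgCl2, 1 mM EGTA, 1 mM DTT, 25 mM Tris-HCl pH 7.5, 50 μg/ml heparin). Substrate 0.010 μg/μl GS-1 peptide, 10 μM ATP, ADP-Glo luminescence. Compound at 10 or 1 μM; % residual activity vs DMSO control, mean n = 2.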

[8] = biological target: T2, CDK9/cyclin T1 (Homo sapiens); assay: Inhibition of human CDK9/cyclin T assessed as residual activity at 10 uM in presence of ATP by ADP-glo luminescent assay relative to control; assay type: protein-complex assay
Outline: as §1

HCT-116 = assay: Antiproliferative activity against human HCT-116 cells assessed as reduction in cell viability incubated for 72 hrs by CellTiter-Blue fluorescence assay; details: HCT-116, 72 h
PC-3 = assay: Antiproliferative activity against human PC-3 cells assessed as reduction in cell viability incubated for 72 hrs by CellTiter-Blue fluorescence assay; details: PC-3, 72 h
K562 = assay: Antiproliferative activity against human K562 cells assessed as reduction in cell viability incubated for 72 hrs by CellTiter-Blue resazurin fluorescence assay; details: K562, 72 h
MIA PaCa-2 = assay: Antiproliferative activity against human MIA PaCa-2 cells assessed as reduction in cell viability incubated for 72 hrs by CellTiter-Blue fluorescence assay; details: MIA PaCa-2, 72 h
[9] = biological target: T3, Glycogen synthase kinase-3 beta (Homo sapiens, UniProt P49841); assay: Inhibition of human GSK3beta assessed as residual activity at 10 uM in presence of ATP by ADP-glo luminescent assay relative to control
Outline: as §1
Target sequence in this assay (P49841 whole entry, looked up): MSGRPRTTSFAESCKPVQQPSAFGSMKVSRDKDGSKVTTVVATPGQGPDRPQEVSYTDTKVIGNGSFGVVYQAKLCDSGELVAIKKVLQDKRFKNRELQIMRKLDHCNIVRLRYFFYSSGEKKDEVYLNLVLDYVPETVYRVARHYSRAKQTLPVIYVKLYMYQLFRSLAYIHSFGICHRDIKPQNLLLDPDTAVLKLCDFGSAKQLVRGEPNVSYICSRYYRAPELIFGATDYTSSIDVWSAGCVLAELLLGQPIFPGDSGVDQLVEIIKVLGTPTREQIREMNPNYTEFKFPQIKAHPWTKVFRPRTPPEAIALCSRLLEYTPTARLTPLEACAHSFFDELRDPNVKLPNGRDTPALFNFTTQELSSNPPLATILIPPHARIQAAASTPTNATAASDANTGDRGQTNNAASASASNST

[10] = biological target: T4, Cyclin-dependent kinase 5/CDK5 activator 1 (Homo sapiens) (UniProt Q00535+Q15078); assay: Inhibition of human CDK5/p25 assessed as residual activity at 10 uM in presence of ATP by ADP-glo luminescent assay relative to control; assay type: protein-complex assay
T4 sequence (Q00535 whole entry): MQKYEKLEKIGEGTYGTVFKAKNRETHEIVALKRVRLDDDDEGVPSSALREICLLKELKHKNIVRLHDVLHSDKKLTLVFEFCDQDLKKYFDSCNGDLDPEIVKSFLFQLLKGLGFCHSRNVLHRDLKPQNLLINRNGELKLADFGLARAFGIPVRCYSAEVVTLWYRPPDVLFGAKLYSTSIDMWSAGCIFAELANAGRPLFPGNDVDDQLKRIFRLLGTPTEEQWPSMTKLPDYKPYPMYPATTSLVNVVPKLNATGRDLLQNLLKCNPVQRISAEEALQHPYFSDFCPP
T4 sequence (Q15078 99-307 partner limits assumed): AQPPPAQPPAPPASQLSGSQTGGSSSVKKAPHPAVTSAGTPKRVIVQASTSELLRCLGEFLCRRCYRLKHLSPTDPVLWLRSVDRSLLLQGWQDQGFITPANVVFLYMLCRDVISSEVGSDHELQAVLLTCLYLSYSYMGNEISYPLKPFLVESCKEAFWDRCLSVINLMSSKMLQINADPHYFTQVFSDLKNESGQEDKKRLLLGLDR
Outline: as §1

Sus scrofa [11] = species on record: Sus scrofa; assay: Inhibition of porcine GSK3alpha/beta assessed as residual activity at 1 uM in presence of ATP by ADP-glo luminescent assay relative to control
Outline: (§3)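 Porcine brain GSK3α/β, native and affinity-purified. Assayed by ADP-Glo luminescence with 10 μM ATP and 0.010 μg/μl GS-1 peptide substrate. Buffer A: 10 mM MgCl2, 1 mM EGTA, 1 mM DTT, 25 mM Tris-HCl pH 7.5, 50 μg/ml heparin. Compound tested at 10 or 1 μM. Result is % of maximal activity versus DMSO control, mean of n = 2.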

[12] = biological target: T3, Glycogen synthase kinase-3 beta; assay: Inhibition of human GSK3beta assessed as residual activity at 1 uM in presence of ATP by ADP-glo luminescent assay relative to control
Outline: as §1
Target sequence in this assay (P49841 whole entry, looked up): as the sequence (P49841 whole entry, looked up) above

NCI-N87 = assay: Antiproliferative activity against human NCI-N87 cells assessed as reduction in cell viability incubated for 72 hrs by CellTiter-Blue fluorescence assay; details: NCI-N87, 72 h
Sus scrofa [13] = species on record: Sus scrofa; assay: Inhibition of porcine GSK3alpha/beta assessed as residual activity at 10 uM in presence of ATP by ADP-glo luminescent assay relative to control
Outline: as §3

[14] = biological target: T3, Glycogen synthase kinase-3 beta; assay: Inhibition of human GSK3beta in presence of ATP by ADP-glo luminescent assay
Outline: (§4)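 Human kinases tested over roughly 0.0003–10 μM by ADP-Glo luminescence with 10 μM ATP, in duplicate. IC50 is taken from dose-response curves.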
Target sequence in this assay (P49841 whole entry): as the sequence (P49841 whole entry, looked up) above

CDK9/cyclin T1 = CDK9/cyclin T1 (Homo sapiens, UniProt P50750); assay: Inhibition of human CDK9/cyclin T in presence of ATP by ADP-glo luminescent assay; assay type: protein-complex assay
Chain of CDK9/cyclin T1 (O60563 whole entry): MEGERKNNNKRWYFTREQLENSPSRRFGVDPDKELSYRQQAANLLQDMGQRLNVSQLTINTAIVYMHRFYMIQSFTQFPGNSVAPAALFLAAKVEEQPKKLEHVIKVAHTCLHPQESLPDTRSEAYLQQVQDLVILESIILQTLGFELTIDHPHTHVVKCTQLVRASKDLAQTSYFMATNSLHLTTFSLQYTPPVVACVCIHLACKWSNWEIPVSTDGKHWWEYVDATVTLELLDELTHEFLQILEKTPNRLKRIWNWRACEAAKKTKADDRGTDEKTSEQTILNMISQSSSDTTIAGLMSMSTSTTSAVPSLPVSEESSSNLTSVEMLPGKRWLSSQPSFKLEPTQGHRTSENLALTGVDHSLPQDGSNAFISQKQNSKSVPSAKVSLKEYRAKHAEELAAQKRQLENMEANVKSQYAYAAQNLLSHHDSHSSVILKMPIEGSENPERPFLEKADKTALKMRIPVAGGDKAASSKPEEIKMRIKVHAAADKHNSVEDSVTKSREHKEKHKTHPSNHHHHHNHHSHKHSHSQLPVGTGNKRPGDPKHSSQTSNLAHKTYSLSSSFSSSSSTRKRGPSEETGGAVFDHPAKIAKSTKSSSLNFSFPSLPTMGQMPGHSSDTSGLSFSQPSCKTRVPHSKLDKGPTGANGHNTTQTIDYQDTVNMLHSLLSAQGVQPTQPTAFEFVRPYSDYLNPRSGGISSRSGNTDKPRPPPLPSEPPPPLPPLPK
Chain of CDK9/cyclin T1 (P50750 whole entry): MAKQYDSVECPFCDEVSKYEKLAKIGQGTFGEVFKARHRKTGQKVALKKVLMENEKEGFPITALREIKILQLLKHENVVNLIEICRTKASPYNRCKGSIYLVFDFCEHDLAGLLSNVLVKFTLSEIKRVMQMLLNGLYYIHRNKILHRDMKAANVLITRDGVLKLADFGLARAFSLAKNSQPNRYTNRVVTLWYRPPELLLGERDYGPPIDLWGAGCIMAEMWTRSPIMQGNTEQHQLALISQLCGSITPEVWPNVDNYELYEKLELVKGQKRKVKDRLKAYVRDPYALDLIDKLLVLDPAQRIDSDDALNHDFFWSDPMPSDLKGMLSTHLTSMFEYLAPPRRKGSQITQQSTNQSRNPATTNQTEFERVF
Outline: as §4

CDK2/Cyclin A2 = CDK2/Cyclin A2 (Homo sapiens, UniProt P24941); assay: Inhibition of human CDK2/cyclin A in presence of ATP by ADP-glo luminescent assay; assay type: protein-complex assay
Outline: as §4

Plasmodium falciparum [15] = assay: Inhibition of Plasmodium falciparum GSK3 assessed as residual activity at 1 uM in presence of ATP by ADP-glo luminescent assay relative to control
Outline: as §2

SK-BR-3 = assay: Antiproliferative activity against human SK-BR-3 cells assessed as reduction in cell viability incubated for 72 hrs by CellTiter-Blue fluorescence assay; details: SK-BR-3, 72 h
Leishmania major [16] = assay: Inhibition of Leishmania major CK1 assessed as residual activity at 10 uM in presence of ATP by ADP-glo luminescent assay relative to control
[17] = biological target: Cyclin-dependent kinase 5/CDK5 activator 1 (Homo sapiens, UniProt Q00535); assay: Inhibition of human CDK5/p25 in presence of ATP by ADP-glo luminescent assay; assay type: protein-complex assay
Chain of Cyclin-dependent kinase 5/CDK5 activator 1 (Q00535 whole entry): as the sequence (Q00535 whole entry) above
Chain of Cyclin-dependent kinase 5/CDK5 activator 1 (Q15078 whole entry, further chain): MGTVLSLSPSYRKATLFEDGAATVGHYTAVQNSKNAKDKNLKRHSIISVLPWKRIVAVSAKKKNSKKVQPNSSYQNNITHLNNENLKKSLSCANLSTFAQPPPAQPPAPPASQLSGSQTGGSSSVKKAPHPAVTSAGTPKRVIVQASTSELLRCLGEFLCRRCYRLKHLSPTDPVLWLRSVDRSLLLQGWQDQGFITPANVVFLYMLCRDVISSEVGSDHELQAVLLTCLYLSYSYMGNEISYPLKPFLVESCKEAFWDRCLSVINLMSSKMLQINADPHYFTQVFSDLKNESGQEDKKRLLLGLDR
Outline: as §4

[18] = biological target: T4, Cyclin-dependent kinase 5/CDK5 activator 1 (Homo sapiens); assay: Inhibition of human CDK5/p25 assessed as residual activity at 1 uM in presence of ATP by ADP-glo luminescent assay relative to control; assay type: protein-complex assay
Outline: as §1

Compound: CN1CC=C(c2c(O)cc(O)c3c(=O)cc(-c4ccc(Sc5ncccn5)cc4Cl)oc23)CC1
IC50 (SK-OV-3): > 10000 nM

Compound: CN1CC=C(c2c(O)cc(O)c3c(=O)cc(-c4ccc(Sc5nc6ccccc6o5)cc4)oc23)CC1
IC50 (SK-OV-3): 2000 nM

Compound: CN1CC[C@H](c2c(O)cc(O)c3c(=O)cc(-c4ccccc4Cl)oc23)[C@H](O)C1 [ALVOCIDIB]
Activity [1]: 26%
Activity [2]: 5%
Activity (Sus scrofa [3]): > 100%
Activity (Leishmania major [4]): > 100%
Activity (Sus scrofa [5]): 78%
Activity [6]: 11%
Activity (Plasmodium falciparum [7]): 70%
Activity [8]: 1%
IC50 (K562): 125 nM
IC50 (MIA PaCa-2): 320 nM
IC50 (SK-OV-3): 220 nM
Activity [9]: 10%
Activity [10]: 13%
Activity (Sus scrofa [11]): 70%
Activity [12]: 50%
IC50 (NCI-N87): 111 nM
Activity (Sus scrofa [13]): 16%
Activity (Plasmodium falciparum [15]): > 100%
IC50 (SK-BR-3): 75 nM
Activity (Leishmania major [16]): 61%
Activity [18]: 36%

Compound: COC(=O)[C@H](CO)NC(=O)[C@H](CSc1ccc(-c2cc(=O)c3c(O)cc(O)c(C4=CCN(C)CC4)c3o2)cc1)NC(=O)OCc1ccccc1
IC50 (SK-OV-3): 4300 nM

Compound: CN1CC=C(c2c(O)cc(O)c3c(=O)cc(-c4ccc(Sc5ncccn5)cc4)oc23)CC1
IC50 (SK-OV-3): > 10000 nM

Now from value to compound, other results behind:

IC50 (SK-OV-3): 3800 nM
Compound: CN1CC=C(c2c(O)cc(O)c3c(=O)cc(-c4ccc(Sc5ccc6ccccc6n5)cc4)oc23)CC1

IC50 (SK-OV-3): 2870 nM
Compound: CC(=O)OC[C@@H]1O[C@@H](Sc2ccc(-c3cc(=O)c4c(O)cc(O)c(C5=CCN(C)CC5)c4o3)cc2)[C@@H](OC(C)=O)[C@H](OC(C)=O)[C@@H]1OC(C)=O

IC50 (SK-OV-3): > 10000 nM
Compound: CN1CC=C(c2c(O)cc(O)c3c(=O)cc(-c4ccc(Sc5ccc(C(=O)O)cn5)cc4)oc23)CC1

Activity [1]: 51%
Activity [2]: -2%
Activity (Sus scrofa [3]): 83%
Activity (Leishmania major [4]): 68%
Activity (Sus scrofa [5]): 41%
Activity [6]: 25%
Activity (Plasmodium falciparum [7]): 79%
Activity [8]: -4%
IC50 (HCT-116): 219 nM
IC50 (PC-3): 276 nM
IC50 (K562): 345 nM
IC50 (MIA PaCa-2): 361 nM
IC50 (SK-OV-3): 344 nM
Activity [9]: -3%
Activity [10]: 26%
Activity (Sus scrofa [11]): 41%
Activity [12]: 31%
Activity (Sus scrofa [13]): 8%
IC50 [14]: 160 nM
IC50 (CDK9/cyclin T1): 14 nM
IC50 (CDK2/Cyclin A2): 349 nM
Activity (Plasmodium falciparum [15]): 80%
IC50 (SK-BR-3): 249 nM
Activity (Leishmania major [16]): 57%
IC50 [17]: 284 nM
Activity [18]: 41%
Compound: CN1CC=C(c2c(O)cc(O)c3c(=O)cc(-c4ccc(Sc5nc6ccccc6n5C)cc4)oc23)CC1
IC50 (NCI-N87): 391 nM

IC50 (SK-OV-3): > 10000 nM
Compound: CN1CC=C(c2c(O)cc(O)c3c(=O)cc(-c4ccc(Sc5ccc(C(=O)NO)cn5)cc4)oc23)CC1

IC50 (SK-OV-3): > 10000 nM
Compound: CC(=O)OC[C@@H]1O[C@@H](Sc2ccc(-c3cc(=O)c4c(O)cc(O)c(C5=CCN(C)CC5)c4o3)cc2)[C@@H](OC(C)=O)[C@H](OC(C)=O)[C@H]1OC(C)=O
